Experimental findings from ChEMBL document CHEMBL1152392, “Discovery and optimization of a novel Neuromedin B receptor antagonist” (Bioorg Med Chem Lett, 2009) are described below.

Structures are written as SMILES.

For the first data set, the system named is HeLa. Briefly: Cytotoxicity against human HeLa cells up to 30 uM after 72 hrs by alamar blue assay. Format: cell-based.
Details: not given
In short, it runs like this:
(§1)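 HeLa cells were seeded at 5k per well. Compounds were tested as a 9-point threefold dilution series, with triplicate readings at 0 and 72 h. At each time point Alamar Blue was added for 3 h at 37 °C and fluorescence was read. Relative growth was compared to a DMSO control well for each compound.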
(In general: The colour change of resazurin is a common sign of viable cells or microbes.)
As to `Cc1ccc2c(c1)NC(c1ccccc1C(F)(F)F)C1=C(CC3(CCCC3)CC1=O)N2` (single isomer, unassigned; (+)), the Activity result is listed as “Non-toxic”.

For the next data set, the target named is T1, Neuromedin-B receptor (Homo sapiens, UniProt P28336). Briefly: Displacement of [125I]-(D-Tyr0)NMB from human neuromedin B receptor transfected in HEK293 cells. The format is cell-based.
T1 sequence (P28336 whole entry): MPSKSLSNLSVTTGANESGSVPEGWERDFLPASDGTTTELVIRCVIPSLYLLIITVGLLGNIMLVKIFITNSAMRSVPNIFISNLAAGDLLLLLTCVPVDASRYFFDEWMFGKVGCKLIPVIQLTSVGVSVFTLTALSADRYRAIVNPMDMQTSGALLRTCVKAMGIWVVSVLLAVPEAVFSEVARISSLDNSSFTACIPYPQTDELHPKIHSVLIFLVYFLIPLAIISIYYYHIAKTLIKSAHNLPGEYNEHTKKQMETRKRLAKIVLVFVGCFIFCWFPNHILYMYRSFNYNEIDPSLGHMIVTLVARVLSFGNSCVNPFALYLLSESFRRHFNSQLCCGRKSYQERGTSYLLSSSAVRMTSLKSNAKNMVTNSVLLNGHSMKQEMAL
Details: not given
In short, it runs like this:
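Whole-cell competition binding used 1 × 10⁶ HEK293 cells stably transfected with hNMBR, with 150 pM ¹²⁵I-[D-Tyr0]NMB (2200 Ci/mmol), in DMEM for 1 h at room temperature. Bound ligand was separated by filtration and total bound counts were measured. Day-to-day standard error was <30%; well-to-well variability was <10%.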
(In a radioligand displacement assay an active substance lowers the binding of a labelled ligand.)
For orientation: IC50 means the concentration needed to halve the response being measured. Regarding `CCN1c2cc(C)ccc2NC2=C(C(=O)CC(C)(C)C2)C1c1c(F)cccc1Cl` (configuration not stated), the IC50 worked out at 180 nM.
`Cc1ccc2c(c1)NC(c1ccccc1F)C1=C(CC(C)(C)CC1=O)N2` (configuration not stated) returned an IC50 of 1300 nM.
On the same count and under the same terms, under `Cc1ccc2c(c1)NC(c1c(F)cccc1F)C1=C(CC(C)(C)CC1=O)N2` (configuration not stated) stands 2500 nM; under `Cc1ccc2c(c1)NC(c1c(F)cccc1Cl)C1=C(CC(C)CC1=O)N2` (configuration not stated), 450 nM.
Compound `Cc1ccc2c(c1)NC(c1c(F)cccc1C(F)(F)F)C1=C(CC3(CCCC3)CC1=O)N2` (configuration not stated) gave an IC50 of 540 nM.
In the case of `Cc1ccc2c(c1)NC(c1c(F)cccc1Cl)C1=C(CC(C)(C)CC1=O)N2C` (configuration not stated), the half-inhibitory concentration (IC50) came out at 10000 nM.
As for `Cc1ccc2c(c1)NC(c1c(F)cccc1Cl)C1=C(CC(c3ccc(N(C)C)cc3)CC1=O)N2` (configuration not stated), the IC50 was found to be 5400 nM.
The compound `Cc1ccc2c(c1)NC(c1c(F)cccc1Cl)C1=C(CC(C)(C)CC1=O)N2` (configuration not stated) came in with an IC50 of 300 nM.
With `CC1(C)CC(=O)C2=C(C1)Nc1ccc(OC(F)(F)F)cc1NC2c1c(F)cccc1Cl` (configuration not stated), the IC50 turned out to be 1300 nM.
Turning to `COc1ccc(C2CC(=O)C3=C(C2)Nc2ccc(C)cc2NC3c2c(F)cccc2Cl)cc1` (configuration not stated), the IC50 stood at 2000 nM.
Take `CSc1ccccc1C1Nc2cc(C)ccc2NC2=C1C(=O)CC(C)(C)C2` (configuration not stated): the IC50 came out at 200 nM.
Compound `Cc1ccc2c(c1)NC(c1c(F)cccc1Cl)C1=C(CCCC1=O)N2` (configuration not stated) gave an IC50 of 1400 nM.
Still for that read-out and setting: in the case of `Cc1ccc2c(c1)NC(c1ccccc1SC(F)(F)F)C1=C(CC3(CCCC3)CC1=O)N2` (configuration not stated) it was 640 nM; in that of `COc1ccc2c(c1)NC(c1c(F)cccc1Cl)C1=C(CC(C)(C)CC1=O)N2` (configuration not stated), 2200 nM.
For `CC1(C)CC(=O)C2=C(C1)Nc1ccc(O)cc1NC2c1c(F)cccc1Cl` (configuration not stated), the IC50 was 10000 nM.
Compound `COc1ccccc1C1Nc2cc(C)ccc2NC2=C1C(=O)CC(C)(C)C2` (configuration not stated) came in with an IC50 of 1100 nM.
The same measure, in the same setting: in the case of `CCCCN1c2cc(C)ccc2NC2=C(C(=O)CC(C)(C)C2)C1c1c(F)cccc1Cl` (configuration not stated) it was 150 nM; in that of `CSc1ccccc1C1Nc2cc(C)ccc2NC2=C1C(=O)CC1(CCCC1)C2` (configuration not stated), 250 nM.
For the compound `Cc1ccc2c(c1)NC(c1ccccc1)C1=C(CC(C)(C)CC1=O)N2` (configuration not stated), the IC50 is 6900 nM.
For `Cc1ccc2c(c1)NC(c1ccccc1[N+](=O)[O-])C1=C(CC(C)(C)CC1=O)N2` (configuration not stated), the half-inhibitory concentration (IC50) was found to be 550 nM.
For the compound `Cc1ccc2c(c1)NC(c1c(F)cccc1Cl)C1=C(CC3(CCCC3)CC1=O)N2` (configuration not stated), the IC50 worked out at 280 nM.
`CC1(C)CC(=O)C2=C(C1)Nc1ccc(C#N)cc1NC2c1c(F)cccc1Cl` (configuration not stated) yielded a 50% inhibitory concentration (IC50) of 1300 nM.
On the same count and under the same terms, in the case of `Cc1ccc2c(c1)NC(c1c(F)cccc1Cl)C1=C(CC(c3ccco3)CC1=O)N2` (configuration not stated) it was 3000 nM.
On to `Cc1ccc2c(c1)NC(c1ccccc1Cl)C1=C(CC3(CCCC3)CC1=O)N2` (configuration not stated), for which the IC50 is 240 nM.
The compound `CC1(C)CC(=O)C2=C(C1)Nc1ccc(C(N)=O)cc1NC2c1c(F)cccc1Cl` (configuration not stated) had a half-inhibitory concentration (IC50) of 10000 nM.
`Cc1ccc2c(c1)NC(c1ccccc1C(F)(F)F)C1=C(CC(C)(C)CC1=O)N2` (configuration not stated) came in with an IC50 of 250 nM.
Consider `Cc1ccc2c(c1)NC(c1c(F)cccc1Cl)C1=C(CCC1=O)N2` (configuration not stated), for which the IC50 came out at 10000 nM.
Consider `Cc1ccc2c(c1)N(C)C(c1c(F)cccc1Cl)C1=C(CC(C)(C)CC1=O)N2` (configuration not stated), for which the IC50 is 170 nM.
Take `CC1(C)CC(=O)C2=C(C1)Nc1ccc(C(=O)O)cc1NC2c1c(F)cccc1Cl` (configuration not stated): the IC50 came out at 10000 nM.
`Cc1ccc2c(c1)NC(c1c(F)cccc1Cl)C1=C(CC(C(C)C)CC1=O)N2` (configuration not stated) registered an IC50 of 810 nM.
In the case of `Cc1ccc2c(c1)NC(c1ccccc1Cl)C1=C(CC(C)(C)CC1=O)N2` (configuration not stated), the IC50 is 280 nM.
With `CC1(C)CC(=O)C2=C(C1)Nc1ccc(Cl)cc1NC2c1c(F)cccc1Cl` (configuration not stated), the IC50 was determined as 860 nM.
The same measure, in the same setting: under `CC1(C)CC(=O)C2=C(C1)Nc1ccc(C(F)(F)F)cc1NC2c1c(F)cccc1Cl` (configuration not stated) stands 370 nM; under `Cc1ccc2c(c1)NC(c1ccccc1C(F)(F)F)C1=C(CC3(CCCC3)CC1=O)N2` (single isomer, unassigned; (+)), 30 nM.
In the case of `Cc1ccc2c(c1)NC(c1ccccc1C(F)(F)F)C1=C(CC3(CCCC3)CC1=O)N2` (single isomer, unassigned; (-)), the IC50 was greater than 10000 nM.
In turn, `Cc1ccc2c(c1)NC(c1ccccc1C(F)(F)F)C1=C(CC3(CCCC3)CC1=O)N2` (stereo in doubt; 30) returned an IC50 of 96 nM.

In another data set the test system is HEK293. Briefly: Cytotoxicity against HEK293 cells up to 30 uM after 72 hrs by alamar blue assay. The format is cell-based. The following applies: human, hek293, 72 h.
For `Cc1ccc2c(c1)NC(c1ccccc1C(F)(F)F)C1=C(CC3(CCCC3)CC1=O)N2` (single isomer, unassigned; (+)), the Activity result is recorded as “Non-toxic”.

For the next data set, the target named is T1, Neuromedin-B receptor. Briefly: Antagonist activity at human neuromedin B receptor transfected in HEK293 cells assessed as inhibition of 1 nM neuromedin B-induced myo-[3H]inositol phosphate accumulation after 60 mins by scintillation proximity assay. The format is functional, cell-based.
Details: not given
In short, it runs like this:
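hNMBR-transfected HEK293 cells (2.5 × 10⁴ per well) were labelled overnight at 37 °C with myo-[³H]inositol in inositol-free DMEM with 25 mM Hepes and 10% dialyzed FBS. Compounds were added in inositol-free DMEM with 0.3% BSA and 10 mM LiCl for 60 min at 37 °C. Cells were lysed in 20 mM formic acid (2 h, 4 °C), and inositol phosphates were captured on RNA-binding SPA beads for 30 min.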
In the case of `Cc1ccc2c(c1)NC(c1c(F)cccc1Cl)C1=C(CC(C)(C)CC1=O)N2` (configuration not stated), the IC50 was 5500 nM.
Turning to `Cc1ccc2c(c1)NC(c1ccccc1C(F)(F)F)C1=C(CC3(CCCC3)CC1=O)N2` (single isomer, unassigned; (+)), the IC50 turned out to be 580 nM.

The subject of another data set is HeLa. Briefly: Cytotoxicity against human HeLa cells after 72 hrs by alamar blue assay.
Details: not given
Format: cell-based. In short, it runs like this:
as §1
On to `Cc1ccc2c(c1)NC(c1ccccc1C(F)(F)F)C1=C(CC3(CCCC3)CC1=O)N2` (single isomer, unassigned; (+)), for which the IC50 is greater than 50000 nM.

Another data set deals with Gastrin-releasing peptide receptor (Homo sapiens, UniProt P30550). Briefly: Inhibition gastrin-releasing peptide receptor.
Sequence of Gastrin-releasing peptide receptor (P30550 whole entry): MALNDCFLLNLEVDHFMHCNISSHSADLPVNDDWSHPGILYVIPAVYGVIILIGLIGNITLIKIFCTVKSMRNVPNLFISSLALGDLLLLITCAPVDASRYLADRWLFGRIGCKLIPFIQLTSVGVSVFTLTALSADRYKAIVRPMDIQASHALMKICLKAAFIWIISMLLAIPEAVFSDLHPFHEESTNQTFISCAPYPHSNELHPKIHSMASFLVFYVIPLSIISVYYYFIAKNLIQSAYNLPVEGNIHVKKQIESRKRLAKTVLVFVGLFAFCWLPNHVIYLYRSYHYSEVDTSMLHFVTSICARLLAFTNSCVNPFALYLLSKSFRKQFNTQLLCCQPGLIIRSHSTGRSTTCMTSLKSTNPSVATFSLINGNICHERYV
Details: not given
`Cc1ccc2c(c1)NC(c1c(F)cccc1Cl)C1=C(CC(C)(C)CC1=O)N2` (configuration not stated) yielded an IC50 greater than 10000 nM.
